# Laboratory results as given in ChEMBL document CHEMBL5303300, “EUbOPEN Chemogenomics Library - Multiplex” (2023).
# Several values for one entry are separate records, joined by “and”; a condition that tells them apart may be missing. Identical values can stand only once.
# Tested on: HEK-293T
# Test: Multiplex assay against HEK293T
# Assay type: toxicity, cell-based
# Conditions: human, number of replicates 2
# Summary of the method: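 Compound was added to live cells that had been stained at seeding with Hoechst33342, BioTracker Green Microtubule Cytoskeleton Dye, MitoTracker Red and Annexin V Alexa Fluor 680, and imaging followed on a CQ1 microscope at 37°C and 5% CO2. CellPathfinder machine-learning gating divided cells into Hoechst high-intensity objects or normal cells, normal cells into healthy, pyknosed or fragmented nuclei, and pyknosed cells into mitotic or apoptotic. Tubulin, mitochondrial-mass and membrane-permeability phenotypes are per cents of healthy-nucleus cells.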
# [1] = 12 h, 1 µM, compound concentration 1 uM
# [2] = 12 h, 10 µM, compound concentration 10 uM
# [3] = 24 h, 1 µM, compound concentration 1 uM
# [4] = 24 h, 10 µM, compound concentration 10 uM
# [5] = 48 h, 1 µM, compound concentration 1 uM
# [6] = 48 h, 10 µM, compound concentration 10 uM
smiles,measurement,setting,value
CC(C)NC(=O)[C@H]1CCC[C@H]1Nc1nc(Nc2ccc(C(=O)N(C)C3CCN(C)CC3)cc2)ncc1Cl,Population Apoptotic (%),[1],64% and 57%
same,Population Fragmented Nuclei (%),[1],3% and 1%
same,Population Healthy Nuclei (%),[1],79% and 87%
same,Population Hoechst High Intensity Objects (%),[1],7% and 8%
same,Population Membrane Permeable-Phenotype (%),[1],4% and 2%
same,Population Mitochondria Different-Phenotype (%),[1],17% and 15%
same,Population Mitotic Cells (%),[1],35% and 42%
same,Population Normal (%),[1],92% and 91%
same,Population Pyknosed Nuclei (%),[1],16% and 10%
same,Population Tubulin-Different-Phenotype (%),[1],60% and 58%
same,Total Cell Count,[1],568 and 503
same,Population Apoptotic (%),[2],47% and 56%
same,Population Fragmented Nuclei (%),[2],3% and 2%
same,Population Healthy Nuclei (%),[2],87% and 86%
same,Population Hoechst High Intensity Objects (%),[2],8% and 7%
same,Population Membrane Permeable-Phenotype (%),[2],4%
same,Population Mitochondria Different-Phenotype (%),[2],29% and 30%
same,Population Mitotic Cells (%),[2],52% and 43%
same,Population Normal (%),[2],91% and 92%
same,Population Pyknosed Nuclei (%),[2],9% and 10%
same,Population Tubulin-Different-Phenotype (%),[2],88% and 87%
same,Total Cell Count,[2],520 and 480
same,Population Apoptotic (%),[3],64% and 61%
same,Population Fragmented Nuclei (%),[3],5% and 6%
same,Population Healthy Nuclei (%),[3],76% and 84%
same,Population Hoechst High Intensity Objects (%),[3],9% and 10%
same,Population Membrane Permeable-Phenotype (%),[3],2%
same,Population Mitochondria Different-Phenotype (%),[3],9% and 5%
same,Population Mitotic Cells (%),[3],35% and 38%
same,Population Normal (%),[3],90% and 89%
same,Population Pyknosed Nuclei (%),[3],17% and 8%
same,Population Tubulin-Different-Phenotype (%),[3],43% and 37%
same,Total Cell Count,[3],653 and 524
same,Population Apoptotic (%),[4],52% and 54%
same,Population Fragmented Nuclei (%),[4],3% and 4%
same,Population Healthy Nuclei (%),[4],85% and 87%
same,Population Hoechst High Intensity Objects (%),[4],6% and 9%
same,Population Membrane Permeable-Phenotype (%),[4],6% and 3%
same,Population Mitochondria Different-Phenotype (%),[4],16% and 18%
same,Population Mitotic Cells (%),[4],47% and 45%
same,Population Normal (%),[4],93% and 90%
same,Population Pyknosed Nuclei (%),[4],11% and 7%
same,Population Tubulin-Different-Phenotype (%),[4],74% and 81%
same,Total Cell Count,[4],514 and 516
same,Population Apoptotic (%),[5],68% and 45%
same,Population Fragmented Nuclei (%),[5],9% and 8%
same,Population Healthy Nuclei (%),[5],84% and 89%
same,Population Hoechst High Intensity Objects (%),[5],9% and 10%
same,Population Membrane Permeable-Phenotype (%),[5],3% and 1%
same,Population Mitochondria Different-Phenotype (%),[5],1% and 2%
same,Population Mitotic Cells (%),[5],31% and 54%
same,Population Normal (%),[5],90% and 89%
same,Population Pyknosed Nuclei (%),[5],5% and 2%
same,Population Tubulin-Different-Phenotype (%),[5],22% and 20%
same,Total Cell Count,[5],714 and 606
same,Population Apoptotic (%),[6],47% and 53%
same,Population Fragmented Nuclei (%),[6],8% and 10%
same,Population Healthy Nuclei (%),[6],84% and 85%
same,Population Hoechst High Intensity Objects (%),[6],10% and 11%
same,Population Membrane Permeable-Phenotype (%),[6],3% and 4%
same,Population Mitochondria Different-Phenotype (%),[6],5%
same,Population Mitotic Cells (%),[6],52% and 46%
same,Population Normal (%),[6],89% and 88%
same,Population Pyknosed Nuclei (%),[6],6% and 4%
same,Population Tubulin-Different-Phenotype (%),[6],67% and 70%
same,Total Cell Count,[6],617 and 637
Cn1cc(-c2ccc(-c3cncc(Cl)c3N3CCC4(CCNC4=O)CC3)cc2)cn1,Population Apoptotic (%),[1],62% and 39%
same,Population Fragmented Nuclei (%),[1],2% and 4%
same,Population Healthy Nuclei (%),[1],90% and 84%
same,Population Hoechst High Intensity Objects (%),[1],6% and 5%
same,Population Membrane Permeable-Phenotype (%),[1],5% and 4%
same,Population Mitochondria Different-Phenotype (%),[1],14% and 18%
same,Population Mitotic Cells (%),[1],37% and 60%
same,Population Normal (%),[1],93% and 94%
same,Population Pyknosed Nuclei (%),[1],6% and 11%
same,Population Tubulin-Different-Phenotype (%),[1],58% and 67%
same,Total Cell Count,[1],574 and 615
same,Population Apoptotic (%),[2],41% and 49%
same,Population Fragmented Nuclei (%),[2],2% and 3%
same,Population Healthy Nuclei (%),[2],87% and 86%
same,Population Hoechst High Intensity Objects (%),[2],7%
same,Population Membrane Permeable-Phenotype (%),[2],5% and 6%
same,Population Mitochondria Different-Phenotype (%),[2],40% and 35%
same,Population Mitotic Cells (%),[2],58% and 50%
same,Population Normal (%),[2],92%
same,Population Pyknosed Nuclei (%),[2],10%
same,Population Tubulin-Different-Phenotype (%),[2],98% and 95%
same,Total Cell Count,[2],600 and 554
same,Population Apoptotic (%),[3],36% and 51%
same,Population Fragmented Nuclei (%),[3],6% and 9%
same,Population Healthy Nuclei (%),[3],86% and 85%
same,Population Hoechst High Intensity Objects (%),[3],9% and 10%
same,Population Membrane Permeable-Phenotype (%),[3],3%
same,Population Mitochondria Different-Phenotype (%),[3],8% and 7%
same,Population Mitotic Cells (%),[3],63% and 48%
same,Population Normal (%),[3],90% and 89%
same,Population Pyknosed Nuclei (%),[3],7% and 5%
same,Population Tubulin-Different-Phenotype (%),[3],53%
same,Total Cell Count,[3],822 and 828
same,Population Apoptotic (%),[4],43% and 49%
same,Population Fragmented Nuclei (%),[4],5%
same,Population Healthy Nuclei (%),[4],85% and 84%
same,Population Hoechst High Intensity Objects (%),[4],5% and 9%
same,Population Membrane Permeable-Phenotype (%),[4],6% and 5%
same,Population Mitochondria Different-Phenotype (%),[4],34% and 30%
same,Population Mitotic Cells (%),[4],56% and 50%
same,Population Normal (%),[4],94% and 90%
same,Population Pyknosed Nuclei (%),[4],9% and 10%
same,Population Tubulin-Different-Phenotype (%),[4],95% and 94%
same,Total Cell Count,[4],684 and 624
same,Population Apoptotic (%),[5],31% and 36%
same,Population Fragmented Nuclei (%),[5],16% and 14%
same,Population Healthy Nuclei (%),[5],80% and 82%
same,Population Hoechst High Intensity Objects (%),[5],16% and 14%
same,Population Membrane Permeable-Phenotype (%),[5],5% and 4%
same,Population Mitochondria Different-Phenotype (%),[5],2%
same,Population Mitotic Cells (%),[5],68% and 63%
same,Population Normal (%),[5],83% and 85%
same,Population Pyknosed Nuclei (%),[5],2% and 3%
same,Population Tubulin-Different-Phenotype (%),[5],42% and 49%
same,Total Cell Count,[5],1341 and 1209
same,Population Apoptotic (%),[6],55% and 50%
same,Population Fragmented Nuclei (%),[6],8% and 7%
same,Population Healthy Nuclei (%),[6],84% and 83%
same,Population Hoechst High Intensity Objects (%),[6],10%
same,Population Membrane Permeable-Phenotype (%),[6],8%
same,Population Mitochondria Different-Phenotype (%),[6],15% and 18%
same,Population Mitotic Cells (%),[6],45% and 49%
same,Population Normal (%),[6],89%
same,Population Pyknosed Nuclei (%),[6],6% and 8%
same,Population Tubulin-Different-Phenotype (%),[6],87% and 85%
same,Total Cell Count,[6],1065 and 859
